# Measured values as given in ChEMBL document CHEMBL4680114, “Optimization of Potent and Selective Ataxia Telangiectasia-Mutated Inhibitors Suitable for a Proof-of-Concept Study in Huntington's Disease Models” (J Med Chem, 2019).
# Assays:
# [1] = Kinetic solubility in pH 7.4 PBS buffer by LC-UV assay; format: physicochemical; settings: read-out: Kinetic_solubility
# Method in brief: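 Compound from a 10 mM DMSO stock diluted to a nominal 200 µM in 0.1 M potassium phosphate/0.8% NaCl pH 7.4 (2% DMSO final), n=2. Shaken 2 h at room temperature, then filtered. Filtrate quantified by LC-UV against 200 µM and 10 µM DMSO standards, with MS peak confirmation.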
# [2] = AUC/dose in C57BL/6J mouse plasma at 3 mg/kg, iv administered as single dose by LC-MS/MS analysis; format: ADME, organism-based; settings: in vivo
# Method in brief: (§1)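 Male C57BL/6 mice, single intravenous dose as solution in 10:50:40 DMSO:PEG400:H2O (5 mL/kg). Plasma by cardiac puncture and brain collected at set times, n=3 per time point. LC-MS/MS quantitation with diclofenac IS. Composite non-compartmental parameters from mean concentrations; C0 back-extrapolated from first two points; kel from at least last three concentrations; AUC dose-normalized.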
# [3] = AUC/dose in C57BL/6J mouse brain at 3 mg/kg, iv administered as single dose by LC-MS/MS analysis; format: ADME, organism-based; settings: in vivo; method in brief: as §1
# [4] = Volume of distribution at steady state in C57BL/6J mouse at 3 mg/kg, iv administered as single dose by LC-MS/MS analysis; format: ADME, organism-based; settings: in vivo, read-out: Vdss
# Method in brief: (§2)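 Male mice given a single iv dose of 3 mg/kg in 10:50:40 DMSO:PEG400:H2O (5 mL/kg). Plasma (cardiac puncture) and brain collected, n=3 per time point, and measured by LC-MS/MS. Non-compartmental parameters from mean concentrations, with C0 back-extrapolated; AUC by linear trapezoidal method, dose-normalised.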
# [5] = Ratio of AUC/dose in brain to plasma of C57BL/6J mouse at 3 mg/kg, iv administered as single dose by LC-MS/MS analysis; format: ADME, organism-based; settings: brain and plasma, read-out: BPR; method in brief: as §2
# [6] = Unbound brain-to-plasma concentration ratio in C57BL/6J mouse at 3 mg/kg, iv administered as single dose by LC-MS/MS analysis; format: ADME, organism-based; settings: brain and plasma, read-out: K(p,uu,brain)
# [7] = AUC/dose in C57BL/6J mouse plasma at 10 mg/kg, po by LC-MS/MS analysis; format: ADME, organism-based; settings: in vivo
# Method in brief: (§3)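 Male C57BL/6 mice, single oral dose as fine suspension in 10% or 20% hydroxypropyl-beta-cyclodextrin in water (10 mL/kg). Terminal cardiac-puncture plasma and saline-rinsed brain, n=3 per time point; brain homogenized in acetonitrile:water 3:1. LC-MS/MS with diclofenac IS; LLOQ 6 nM plasma, 21 nM brain. Composite non-compartmental analysis of mean concentrations; AUC normalized to actual dose.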
# [8] = Oral bioavailability in C57BL/6J mouse plasma at 10 mg/kg by LC-MS/MS analysis; format: ADME, organism-based
# Method in brief: (§4)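 Male mice given a single oral dose of 10, 30 or 100 mg/kg as a fine suspension in 10% or 20% hydroxypropyl-β-cyclodextrin (10 mL/kg). Plasma and brain collected (n=3/time point) and measured by LC-MS/MS. Non-compartmental analysis on mean concentrations; AUC dose-normalised. %F = normalised po AUCinf / normalised iv AUCinf.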
# [9] = Cmax/dose in C57BL/6J mouse plasma at 10 mg/kg, po by LC-MS/MS analysis; format: ADME, organism-based; settings: in vivo; method in brief: as §3
# [10] = Tmax in C57BL/6J mouse plasma at 10 mg/kg, po by LC-MS/MS analysis; format: ADME, organism-based; method in brief: as §4
# [11] = AUC/dose in C57BL/6J mouse plasma at 30 mg/kg, po by LC-MS/MS analysis; format: ADME, organism-based; settings: in vivo; method in brief: as §3
# [12] = Oral bioavailability in C57BL/6J mouse plasma at 30 mg/kg by LC-MS/MS analysis; format: ADME, organism-based; method in brief: as §4
# [13] = Cmax/dose in C57BL/6J mouse plasma at 30 mg/kg, po by LC-MS/MS analysis; format: ADME, organism-based; settings: in vivo; method in brief: as §3
# [14] = Tmax in C57BL/6J mouse plasma at 30 mg/kg, po by LC-MS/MS analysis; format: ADME, organism-based; method in brief: as §4
# [15] = AUC/dose in C57BL/6J mouse plasma at 100 mg/kg, po by LC-MS/MS analysis; format: ADME, organism-based; settings: in vivo; method in brief: as §3
# [16] = Oral bioavailability in C57BL/6J mouse plasma at 100 mg/kg by LC-MS/MS analysis; format: ADME, organism-based; method in brief: as §4
# [17] = Cmax/dose in C57BL/6J mouse plasma at 100 mg/kg, po by LC-MS/MS analysis; format: ADME, organism-based; settings: in vivo; method in brief: as §3
# [18] = Tmax in C57BL/6J mouse plasma at 100 mg/kg, po by LC-MS/MS analysis; format: ADME, organism-based; method in brief: as §4
# [19] = AUC/dose in C57BL/6J mouse brain at 10 mg/kg, po by LC-MS/MS analysis; format: ADME, organism-based; settings: in vivo; method in brief: as §3
# [20] = Cmax/dose in C57BL/6J mouse brain at 10 mg/kg, po by LC-MS/MS analysis; format: ADME, organism-based; settings: in vivo; method in brief: as §3
# [21] = Tmax in C57BL/6J mouse brain at 10 mg/kg, po by LC-MS/MS analysis; format: ADME, organism-based; method in brief: as §4
# [22] = Ratio of AUC/dose in brain to plasma of C57BL/6J mouse at 10 mg/kg, po administered as single dose by LC-MS/MS analysis; format: ADME, organism-based; settings: brain and plasma, read-out: BPR; method in brief: as §4
# [23] = Unbound brain-to-plasma concentration ratio in C57BL/6J mouse at 10 mg/kg, po administered as single dose by LC-MS/MS analysis; format: ADME, organism-based; settings: brain and plasma, read-out: K(p,uu,brain)
# [24] = AUC/dose in C57BL/6J mouse brain at 30 mg/kg, po by LC-MS/MS analysis; format: ADME, organism-based; settings: in vivo; method in brief: as §3
# [25] = Cmax/dose in C57BL/6J mouse brain at 30 mg/kg, po by LC-MS/MS analysis; format: ADME, organism-based; settings: in vivo; method in brief: as §3
# [26] = Tmax in C57BL/6J mouse brain at 30 mg/kg, po by LC-MS/MS analysis; format: ADME, organism-based; method in brief: as §4
# [27] = Ratio of AUC/dose in brain to plasma of C57BL/6J mouse at 30 mg/kg, po administered as single dose by LC-MS/MS analysis; format: ADME, organism-based; settings: brain and plasma, read-out: BPR; method in brief: as §4
# [28] = Unbound brain-to-plasma concentration ratio in C57BL/6J mouse at 30 mg/kg, po administered as single dose by LC-MS/MS analysis; format: ADME, organism-based; settings: brain and plasma, read-out: K(p,uu,brain)
# [29] = AUC/dose in C57BL/6J mouse brain at 100 mg/kg, po by LC-MS/MS analysis; format: ADME, organism-based; settings: in vivo; method in brief: as §3
# [30] = Cmax/dose in C57BL/6J mouse brain at 100 mg/kg, po by LC-MS/MS analysis; format: ADME, organism-based; settings: in vivo; method in brief: as §3
# [31] = Tmax in C57BL/6J mouse brain at 100 mg/kg, po by LC-MS/MS analysis; format: ADME, organism-based; method in brief: as §4
# [32] = Ratio of AUC/dose in brain to plasma of C57BL/6J mouse at 100 mg/kg, po administered as single dose by LC-MS/MS analysis; format: ADME, organism-based; settings: brain and plasma, read-out: BPR; method in brief: as §4
# [33] = Unbound brain-to-plasma concentration ratio in C57BL/6J mouse at 100 mg/kg, po administered as single dose by LC-MS/MS analysis; format: ADME, organism-based; settings: brain and plasma, read-out: K(p,uu,brain)
smiles,measurement,setting,value
COc1ccc2c(c1)Cc1cccc(-c3cc(=O)cc(N4CCOCC4)o3)c1S2,solubility kinetic,[1],11 µg/mL
same,AUC/dose,[2],2700 nM·kg·h/mg
same,AUC/dose,[3],3500 nM·kg·h/mg
same,Vd,[4],1.6 L/kg
same,Kp,[5],1.3
same,Kp uu,[6],0.44
same,AUC/dose,[7],2400 nM·kg·h/mg
same,bioavailability,[8],89%
same,Cmax/dose,[9],850 nM·kg/mg
same,Tmax,[10],60 min
same,AUC/dose,[11],3000 nM·kg·h/mg
same,bioavailability,[12],111%
same,Cmax/dose,[13],890 nM·kg/mg
same,Tmax,[14],15 min
same,AUC/dose,[15],1800 nM·kg·h/mg
same,bioavailability,[16],67%
same,Cmax/dose,[17],450 nM·kg/mg
same,Tmax,[18],15 min
same,AUC/dose,[19],3200 nM·kg·h/mg
same,Cmax/dose,[20],950 nM·kg/mg
same,Tmax,[21],60 min
same,Kp,[22],1.3
same,Kp uu,[23],0.45
same,AUC/dose,[24],3300 nM·kg·h/mg
same,Cmax/dose,[25],880 nM·kg/mg
same,Tmax,[26],30 min
same,Kp,[27],1.1
same,Kp uu,[28],0.37
same,AUC/dose,[29],2600 nM·kg·h/mg
same,Cmax/dose,[30],850 nM·kg/mg
same,Tmax,[31],60 min
same,Kp,[32],1.4
same,Kp uu,[33],0.49
